Experimental data collected from several papers.
Target: Mitogen-activated protein kinase 8 (MAPK8, Homo sapiens, UniProt P45983)

SMILES | assay | setting | quantity | value
C[C@H]1CC[C@H](n2c3cnccc3c3cnc(Nc4ccc5c(n4)CCN(C(=O)CO)C5)nc32)CC1 | binding | 1 µM | remaining binding | 7%
C=CC(=O)N1CCC([C@@H]2CCNc3c(C(N)=O)c(-c4ccc(Oc5ccccc5)cc4)nn32)CC1 | enzyme activity, inhibitor | 1 µM | inhibition | 21%
C#Cc1cnc(Nc2ccnc(CO)c2)nc1Nc1ccccc1S(C)(=O)=NC#N (stereo not drawn) | cell-free assay | 1 µM | remaining signal | 54%
CO[C@@H]1[C@H](N(C)C(=O)c2ccccc2)C[C@H]2O[C@]1(C)n1c3ccccc3c3c4c(c5c6ccccc6n2c5c31)C(=O)NC4 | enzyme activity, inhibitor | 1 µM | inhibition | 22%
Cc1ccc(NC(=O)c2ccnc(C(F)(F)F)c2)cc1-c1cc(OCCO)nc(N2CCOCC2)c1 | binding | 1 µM | remaining binding | 80%
C1=C/COCc2cc(ccc2OCCN2CCCC2)Nc2nccc(n2)-c2cccc(c2)COC/1 | cell-free assay | 0.1 µM | remaining signal | 12%
N#Cc1ccc(NC(=O)Nc2ccccc2)cc1 | cell-free assay, competition with immobilised ligand | 25 µM | remaining binding | 78%
C#Cc1cc(-c2cc(Nc3nc(N[C@@H](C)c4ccc(F)cn4)ncc3Cl)n[nH]2)ccc1C=O | enzyme activity, inhibitor | 0.2 µM | inhibition | 9.62%
CCCCC(=O)Nc1ccc(-c2ccc3ncn(CCC)c(=O)c3c2)cn1 | binding, competition with immobilised ligand | 0.5 µM | remaining binding | 52%
